Laboratory results published in ChEMBL document CHEMBL2331165, “Semisynthesis and myocardial activity of thaliporphine N-homologues” (2013).
Calls of active or inactive are those of the source. The rule behind the calls is not given here.

Columns and labels:
[1] = Myocardial activity in Wistar-Kyoto rat left atrium exposed to electrical stimulation driven at 2 Hz assessed as muscle contraction at 3 uM relative to untreated control; format: functional, Muscle tissue
Summary of the method: (§1)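 Left atrial and right ventricular strips from male Wistar-Kyoto rats, electrically driven, in Tyrode's solution gassed with CO2−O2 (1:19) at 36 ± 0.2 °C. Optimal preload 0.5−1.0 g for maximal developed tension. Contraction recorded by force displacement transducer and expressed as % of the pre-treatment control. Means from four to five experiments.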

[2] = Myocardial activity in Wistar-Kyoto rat right ventricle exposed to electrical stimulation driven at 2 Hz assessed as muscle contraction at 10 uM relative to untreated control; format: functional, Muscle tissue; summary of the method: as §1
[3] = Myocardial activity in Wistar-Kyoto rat right atrium exposed to electrical stimulation driven at 2 Hz assessed as muscle contraction at 10 uM relative to untreated control; format: functional, Muscle tissue
[4] = Myocardial activity in Wistar-Kyoto rat right atrium exposed to electrical stimulation driven at 2 Hz assessed as muscle contraction at 30 uM relative to untreated control; format: functional, Muscle tissue
[5] = Myocardial activity in Wistar-Kyoto rat right ventricle exposed to electrical stimulation driven at 2 Hz assessed as muscle contraction at 30 uM relative to untreated control; format: functional, Muscle tissue; summary of the method: as §1
[6] = Myocardial activity in Wistar-Kyoto rat left atrium exposed to electrical stimulation driven at 2 Hz assessed as muscle contraction at 30 uM relative to untreated control; format: functional, Muscle tissue; summary of the method: as §1
[7] = system: Heart; test: Myocardial activity in Wistar-Kyoto rat heart assessed as heart rate level at 3 uM relative to untreated control; format: functional
Summary of the method: (§2)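 Right atria from male Wistar-Kyoto rat hearts in an organ bath of Tyrode's solution gassed with CO2−O2 (1:19) at 36 ± 0.2 °C. Spontaneous beating rate recorded and expressed as % of the pre-treatment control. Means from four to five experiments.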

[8] = Myocardial activity in Wistar-Kyoto rat left atrium exposed to electrical stimulation driven at 2 Hz assessed as muscle contraction at 10 uM relative to untreated control; format: functional, Muscle tissue; summary of the method: as §1
[9] = system: Heart; test: Myocardial activity in Wistar-Kyoto rat heart assessed as heart rate level at 30 uM relative to untreated control; format: functional; summary of the method: as §2
[10] = Myocardial activity in Wistar-Kyoto rat right atrium exposed to electrical stimulation driven at 2 Hz assessed as muscle contraction at 3 uM relative to untreated control; format: functional, Muscle tissue
[11] = Myocardial activity in Wistar-Kyoto rat right ventricle exposed to electrical stimulation driven at 2 Hz assessed as muscle contraction at 3 uM relative to untreated control; format: functional, Muscle tissue; summary of the method: as §1
[12] = system: Heart; test: Myocardial activity in Wistar-Kyoto rat heart assessed as heart rate level at 10 uM relative to untreated control; format: functional; summary of the method: as §2
[13] = species: Rattus norvegicus; test: Positive inotropic effect in Wistar-Kyoto rat left atrium exposed to electrical stimulation driven at 2 Hz assessed as muscle contraction at 3 to 30 uM in presence of 3 uM atenolol relative to untreated control; format: functional, tissue-based; details: Cardiac atrium
[14] = species: Rattus norvegicus; test: Positive inotropic effect in Wistar-Kyoto rat left atrium exposed to electrical stimulation driven at 2 Hz assessed as muscle contraction at 3 to 30 uM in presence of 1 uM prazosin relative to untreated control; format: functional, tissue-based; details: Cardiac atrium
[15] = species: Rattus norvegicus; test: Positive inotropic effect in Wistar-Kyoto rat left atrium exposed to electrical stimulation driven at 2 Hz assessed as muscle contraction at 3 to 30 uM in presence of 1 uM verapamil relative to untreated control; format: functional, tissue-based; details: Cardiac atrium

| Compound | Activity [1] | Activity [2] | Activity [3] | Activity [4] | Activity [5] | Activity [6] | Activity [7] | Activity [8] | Activity [9] | Activity [10] | Activity [11] | Activity [12] | Activity [13] | Activity [14] | Activity [15] |
| --- | --- | --- | --- | --- | --- | --- | --- | --- | --- | --- | --- | --- | --- | --- | --- |
| CCCN1CCc2cc(OC)c(O)c3c2[C@H]1Cc1cc(OC)c(OC)cc1-3 | 101% | 100% | 131% | 141% | 96% | 99% | 88% | 105% | 68% | 121% | 100% | 79% | – | – | – |
| COc1cc2c(cc1OC)-c1c(O)c(OC)cc3c1[C@@H](C2)NCC3 | 103% | 111% | 103% | 105% | 120% | 105% | 100% | 104% | 79% | 101% | 108% | 96% | – | – | – |
| CCN1CCc2cc(OC)c(O)c3c2[C@@H]1Cc1cc(OC)c(OC)cc1-3 | 105% | 108% | 127% | 162% | 111% | 131% | 97% | 122% | 84% | 93% | 100% | 97% | – | – | – |
| COc1cc2c(cc1OC)-c1c(O)c(OC)cc3c1[C@H](C2)NCC3 | 94% | 96% | 99% | 117% | 90% | 89% | 91% | 93% | 61% | 99% | 102% | 78% | – | – | – |
| COc1cc2c(cc1OC)-c1c(O)c(OC)cc3c1[C@H](C2)N(C)CC3 | 110% | 154% | 140% | 180% | 163% | 243% | 92% | 180% | 82% | 104% | 125% | 86% | Active | Active | Active |
| CCCN1CCc2cc(OC)c(O)c3c2[C@@H]1Cc1cc(OC)c(OC)cc1-3 | 99% | 85% | 103% | 103% | 75% | 74% | 91% | 90% | 61% | 103% | 95% | 80% | – | – | – |
| COc1cc2c(cc1OC)-c1c(O)c(OC)cc3c1[C@@H](C2)N(C)CC3 | 106% | 80% | 121% | 129% | 72% | 100% | 92% | 103% | 69% | 106% | 93% | 85% | – | – | – |
